Test results taken from ChEMBL document CHEMBL2057168, “(1aR,5aR)1a,3,5,5a-Tetrahydro-1H-2,3-diaza-cyclopropa[a]pentalene-4-carboxylic acid (MK-1903): a potent GPR109a agonist that lowers free fatty acids in humans” (J Med Chem, 2012).
Activity calls are given as the source filed them. No cut-off for these calls is given here.

How the values were obtained:
[1] = Terminal half life in Sprague-Dawley rat at 2 mg/kg, iv; assay type: ADME, organism-based; set-up: dose 2 mg/kg, route intravenous; settings: in vivo, read-out: beta t1/2 (converted)
Outline: (§1)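 Male Sprague-Dawley rats were dosed at 10 mg/kg po or 2 mg/kg iv in 80% PEG400/20% phosphate-buffered saline, fasted overnight before the oral dose. Jugular blood was sampled serially from 0.25 to 21 h over 24 h, and heparinized plasma was prepared. Drug was assayed by HPLC/MS/MS (quantitation range 1–2000 ng/mL).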

[2] = Terminal half life in dog; assay type: ADME, organism-based, Canis lupus familiaris; settings: in vivo, read-out: beta t1/2 (converted)
[3] = Cmax in human at titreated po dose administered from day 1 to 4 followed by 200 mg, po QD administered up to day 11 measured on day 11; assay type: ADME, organism-based; set-up: dose 200 mg, route oral; settings: in vivo
Outline: (§2)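 Healthy male volunteers took part in a double-blind, randomized, placebo-controlled dose-escalation study, with cohorts of 8 (6 on drug, 2 on placebo). Each subject got an oral dose on day 1, then a 2-day washout, then dosing on days 4–11. The 200 mg qd group was titrated over days 1–4. Venous plasma was sampled predose and 0.5–12 h postdose on days 1, 4 and 11, and predose on days 5–10 for troughs.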

[4] = AUC (0 to 12 hrs) in human at 150 mg, po BID administered on day 1 followed by 2-day wash out period after which dosing continued up to day 11 measured on day 4; assay type: ADME, organism-based; set-up: dose 150 mg, time < 12 hr, route oral; settings: plasma
Outline: (§3)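 Double-blind, placebo-controlled, randomized dose-escalation study in healthy male volunteers, six cohorts of eight (six active, two placebo). Oral dose on day 1, two-day washout, then dosing days 4–11; the 200 mg qd cohort was titrated over days 1–4. Venous blood taken predose and at 0.5–12 h on days 1, 4 and 11; plasma drug measured. τ 12 h (bid), 24 h (qd), 8 h (tid), 6 h (qid).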

[5] = AUC (0 to 6 hrs) in human at 175 mg, po QID administered on day 1 followed by 2-days wash out period after which dosing continued up to day 11 measured on day 11; assay type: ADME, organism-based; set-up: time < 6 hr, dose 175 mg, route oral; settings: plasma; outline: as §3
Cytochrome P450 3A4 = Cytochrome P450 3A4 (Homo sapiens, UniProt P08684); experiment: Activity at CYP3A4; assay type: ADME
Cytochrome P450 3A4, sequence (P08684 whole entry): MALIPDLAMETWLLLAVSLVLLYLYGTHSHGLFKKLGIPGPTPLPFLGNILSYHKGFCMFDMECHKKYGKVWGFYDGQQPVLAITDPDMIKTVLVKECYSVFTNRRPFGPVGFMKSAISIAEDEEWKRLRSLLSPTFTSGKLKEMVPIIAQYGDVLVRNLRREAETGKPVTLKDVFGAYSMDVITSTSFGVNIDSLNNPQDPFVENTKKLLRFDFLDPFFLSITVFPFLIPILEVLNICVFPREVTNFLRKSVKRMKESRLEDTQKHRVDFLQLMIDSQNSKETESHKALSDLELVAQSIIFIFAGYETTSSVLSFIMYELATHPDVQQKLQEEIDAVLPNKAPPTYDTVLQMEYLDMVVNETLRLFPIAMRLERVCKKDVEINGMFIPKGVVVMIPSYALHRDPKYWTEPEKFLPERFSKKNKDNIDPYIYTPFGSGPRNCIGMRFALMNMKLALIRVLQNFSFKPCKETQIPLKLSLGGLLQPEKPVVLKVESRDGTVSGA

[6] = AUC (0 to 24 hrs) in human at titreated po dose administered from day 1 to 4 followed by 200 mg, po QD administered up to day 11 measured on day 11; assay type: ADME, organism-based; set-up: time < 24 hr, dose 200 mg, route oral; settings: plasma; outline: as §3
Homo sapiens [7] = experiment: Antidyslipedic activity in human assessed as decrease in free fatty acid level at 50 to 200 mg, po administered as a single dose measured after 1 to 2 hrs relative to placebo control; assay type: functional; set-up: scale not given: the % may be the effect or the level left
Rattus norvegicus = experiment: Antidyslipedic activity in fasted Sprague-Dawley rat assessed as decrease in free fatty acid level at 0.01 to 100 mg/kg, po by NEFA C-free fatty acid assay; assay type: functional; set-up: scale not given: the % may be the effect or the level left; settings: dose mg/kg 0.01-100
Outline: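 Male Sprague-Dawley rats fasted, compound by oral gavage, serial plasma sampling after dosing for free fatty acids over a time course; vehicle-dosed control group.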

[8] = AUC (0 to 12 hrs) in human at 100 mg, po BID administered on day 1 followed by 2-day wash out period after which dosing continued up to day 11 measured on day 1; assay type: ADME, organism-based; set-up: dose 100 mg, time < 12 hr, route oral; settings: plasma; outline: as §3
[9] = Tmax in human at 100 mg, po BID administered on day 1 followed by 2-day wash out period after which dosing continued up to day 11 measured on day 1; assay type: ADME, organism-based; settings: in vivo; outline: as §2
Homo sapiens [10] = experiment: Antidyslipidemic activity in dyslipidemia patient assessed as decrease in free fatty acid level at 150 mg administered TID during four week study; assay type: functional, organism-based
[11] = Oral bioavailability in rhesus monkey; assay type: ADME, organism-based, Macaca mulatta; settings: in vivo
Homo sapiens [12] = experiment: Toxicity in human assessed as occurrence of flushing administered as single dose; assay type: organism-based; settings: in vivo
Outline: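 Healthy volunteers scored subject-reported flushing with a flushing symptoms questionnaire after single oral doses and during repeat divided daily dosing.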

[13] = AUC (0 to 24 hrs) in human at titreated po dose administered from day 1 to 4 followed by 200 mg, po QD administered up to day 11 measured on day 4; assay type: ADME, organism-based; set-up: dose 200 mg, time < 24 hr, route oral; settings: plasma; outline: as §3
[14] = Cmin in human at 150 mg, po BID administered on day 1 followed by 2-day wash out period after which dosing continued up to day 11 measured on day 1 at 12 hrs; assay type: ADME, organism-based; settings: in vivo, read-out: Cmin; outline: as §2
[15] = Volume of distribution in mouse; assay type: ADME, organism-based; settings: in vivo
Cytochrome P450 2C9 = Cytochrome P450 2C9 (Homo sapiens, UniProt P11712); experiment: Activity at CYP2C9; assay type: ADME
Cytochrome P450 2C9, sequence (P11712 whole entry): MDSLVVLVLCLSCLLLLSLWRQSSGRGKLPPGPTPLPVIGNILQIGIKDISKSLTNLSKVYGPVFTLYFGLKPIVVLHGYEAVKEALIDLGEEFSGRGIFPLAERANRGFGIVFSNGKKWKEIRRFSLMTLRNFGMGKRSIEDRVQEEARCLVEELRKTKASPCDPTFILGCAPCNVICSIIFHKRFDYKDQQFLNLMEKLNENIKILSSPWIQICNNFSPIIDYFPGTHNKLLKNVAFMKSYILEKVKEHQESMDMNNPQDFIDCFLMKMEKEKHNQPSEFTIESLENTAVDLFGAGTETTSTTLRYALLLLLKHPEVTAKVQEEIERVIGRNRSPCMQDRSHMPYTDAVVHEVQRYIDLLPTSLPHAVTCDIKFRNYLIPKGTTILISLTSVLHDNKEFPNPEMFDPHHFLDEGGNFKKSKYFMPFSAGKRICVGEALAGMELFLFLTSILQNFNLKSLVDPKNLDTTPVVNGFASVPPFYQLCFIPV

Homo sapiens [16] = experiment: Antidyslipidemic activity in human assessed as decrease in free fatty acid level titreated po dose administered from day 1 to 4 followed by 200 mg, po QD administered up to day 11 measured on day 4 and 11; assay type: functional, organism-based
Outline: (§4)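 Healthy male volunteers in a randomized, double-blind, placebo-controlled multiple-dose study, six active and two placebo subjects per cohort. Oral dosing on day 1, two-day washout, then days 4–11, with titration over days 1–4 for the qd arm.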

Homo sapiens [17] = experiment: Cmin in human at 50 mg, po BID administered on day 1 followed by 2-day wash out period after which dosing continued up to day 11 measured on day 1 at 12 hrs; assay type: ADME, organism-based; settings: in vivo, BLD = below limit of detection; outline: as §2
[18] = Cmax in human at 150 mg, po TID administered on day 1 followed by 2-days wash out period after which dosing continued up to day 11 measured on day 1; assay type: ADME, organism-based; set-up: dose 150 mg, route oral; settings: in vivo; outline: as §2
[19] = Cmin in human at 175 mg, po QID administered on day 1 followed by 2-days wash out period after which dosing continued up to day 11 measured on day 1 at 6 hrs; assay type: ADME, organism-based; settings: in vivo, read-out: Cmin; outline: as §2
[20] = Cmax in human at 175 mg, po QID administered on day 1 followed by 2-days wash out period after which dosing continued up to day 11 measured on day 4; assay type: ADME, organism-based; set-up: dose 175 mg, route oral; settings: in vivo; outline: as §2
[21] = AUC (0 to 12 hrs) in human at 100 mg, po BID administered on day 1 followed by 2-day wash out period after which dosing continued up to day 11 measured on day 11; assay type: ADME, organism-based; set-up: time < 12 hr, dose 100 mg, route oral; settings: plasma; outline: as §3
Rhesus monkey = experiment: Dose normalized AUC in po dosed rhesus monkey; assay type: ADME, organism-based, Macaca mulatta; settings: in vivo
[22] = Cmin in human at 100 mg, po BID administered on day 1 followed by 2-day wash out period after which dosing continued up to day 11 measured on day 1 at 12 hrs; assay type: ADME, organism-based; settings: in vivo, read-out: Cmin; outline: as §2
Homo sapiens [23] = experiment: Antidyslipidemic activity in human assessed as decrease in free fatty acid level 175 mg, po QID administered on day 1 followed by 2-days wash out period after which dosing continued up to day 11 measured on day 4 and 11; assay type: functional, organism-based; outline: as §4
[24] = Apparent half life in human at 175 mg, po QID administered on day 1 followed by 2-days wash out period after which dosing continued up to day 11 measured on day 11; assay type: ADME, organism-based; settings: in vivo, read-out: t1/2(app) (converted); outline: as §3
Homo sapiens [25] = experiment: Toxicity in human assessed as occurrence of flushing at 5 to 200 mg, po administered as single dose; assay type: organism-based; settings: in vivo
[26] = Cmax in human at 150 mg, po BID administered on day 1 followed by 2-day wash out period after which dosing continued up to day 11 measured on day 11; assay type: ADME, organism-based; set-up: dose 150 mg, route oral; settings: in vivo; outline: as §2
[27] = Plasma clearance in Sprague-Dawley rat at 2 mg/kg, iv; assay type: ADME, organism-based; set-up: dose 2 mg/kg, route intravenous; outline: as §1
[28] = AUC (0 to 8 hrs) in human at 150 mg, po TID administered on day 1 followed by 2-days wash out period after which dosing continued up to day 11 measured on day 4; assay type: ADME, organism-based; set-up: time < 8 hr, dose 150 mg, route oral; settings: plasma; outline: as §3

In the case of `O=C(O)c1n[nH]c2c1C[C@H]1C[C@@H]21`, the half-life [1] is reported as 2.4 h, the half-life [2] is reported as 3.4 h and the Cmax [3] is reported as 49.8 nM. For the same compound, the AUC at 12 h [4] was 0.0803 µM·h, the AUC at 6 h [5] was 0.123 µM·h and the Activity (Cytochrome P450 3A4) was “Not Active”. For the same compound, the AUC at 24 h [6] was 0.119 µM·h, the Activity (Homo sapiens [7]) was 90% and the Activity (Rattus norvegicus) was 90%. The AUC at 12 h [8] was 0.0728 µM·h, the Tmax [9] was 1 h and the Activity (Homo sapiens [10]) was “Active”. The bioavailability [11] was 39%, the Activity (Homo sapiens [12]) was “Dose-dependent effect” and the AUC at 24 h [13] was 0.114 µM·h. The concentration at 12 h [14] was 0.316 nM, the Vd [15] was 0.75 L/kg and the Activity (Cytochrome P450 2C9) was “Not Active”. The Activity (Homo sapiens [16]) was “Active”, the Cmin (Homo sapiens [17]) was “BLD” and the Cmax [18] was 48400 nM. For the same compound, the concentration at 6 h [19] was 4.01 nM, the Cmax [20] was 49.9 nM and the AUC at 12 h [21] was 0.0611 µM·h. The AUC/dose (Rhesus monkey) was 8.5 µM·kg·h/mg, the concentration at 12 h [22] was 0.124 nM and the Activity (Homo sapiens [23]) was “Active”. The half-life [24] was 6 h, the Activity (Homo sapiens [25]) was “Toxic” and the Cmax [26] was 27.7 nM. The clearance [27] was 17 mL/min/kg and the AUC at 8 h [28] was 0.0885 µM·h.
